Published values collected from several papers.
Compare with care: the assays were run in different laboratories.

The Cmax of `[2H]C([2H])([2H])n1cc2cc(Nc3nc(=O)n(Cc4ncn(C)n4)c(=O)n3Cc3cc(F)c(F)cc3F)c(Cl)cc2n1` is reported as 23.9 µg/mL (male Sprague-Dawley rat; plasma; intravenous; 5 mg/kg).
For `Cl.Cl.O=C(CCN1CCCCC1)c1ccc(-c2ccc(C(=O)CCN3CCCCC3)cc2)cc1`, the Cmax was 0.725 µg/mL (Sprague-Dawley rat; plasma; intravenous; 5 mg/kg).
With `O=C([O-])C(=O)[O-].[NH-][C@@H]1CCCC[C@H]1[NH-].[Pt+4]` (relative stereo) the Cmax was 2.45 µg/mL (rat; plasma; intravenous; 5 mg/kg).
With `CCCCCCCC(=O)N[C@@H](CCCCN)C(=O)N[C@@H](CCCCN)C(=O)N[C@@H](C)C(=O)N[C@@H](CC(C)C)C(=O)N[C@@H](CCCCN)C(=O)N[C@@H](CC(C)C)C(=O)N[C@@H](C)C(=O)N[C@@H](CCCCN)C(=O)N[C@@H](CCCCN)C(=O)N1CCC[C@H]1C(=O)N[C@@H](CC(C)C)C(=O)N[C@@H](CCCCN)C(=O)N[C@@H](CC(C)C)C(=O)N[C@@H](CC(C)C)C(=O)N[C@@H](CCCCN)C(N)=O` the Cmax was 0.273 µg/mL (male Sprague-Dawley rat; blood; intravenous; 3 mg/kg; infusion).
The Cmax of `[2H]C([2H])(c1cc(F)c(F)cc1F)n1c(=O)n(Cc2ncn(C)n2)c(=O)[nH]/c1=N\c1cc2cn(C)nc2cc1Cl` is reported as 25.2 µg/mL (male Sprague-Dawley rat; plasma; intravenous; 5 mg/kg).
With `N=c1c2c(-c3ccccc3)c(-c3ccccc3)n(Cc3ccccc3)c2ncn1[C@H]1CC[C@H](O)CC1` the Cmax was 0.133 µg/mL (male Sprague-Dawley rat; plasma; oral; 2 mg/kg; single dose).
The Cmax of `CCCCCn1nc(C(=O)Nc2cccc3ccccc23)c2ccccc21` is reported as 0.213 µg/mL (male Long-Evans rat; plasma; intraperitoneal; 3 mg/kg).
`Cc1ncc(C)n2nc(/C=C/c3nc(N4CCCC4)cc(N4CCOCC4)n3)nc12` gave a Cmax of 0.036 µM (male Sprague-Dawley rat; plasma; oral; 0.3 mg/kg).
The Cmax of `CCCCCn1cc(C(=O)Nc2cccc3ccccc23)c2ccccc21` is reported as 0.296 µg/mL (male Long-Evans rat; plasma; intraperitoneal; 3 mg/kg).
With `COc1ccc2c3c1O[C@H]1C[C@@H](OC(=O)c4ccccc4)C=C[C@@]31CCN(C)C2` the Cmax was 13600 ng/g (rat; brain; intravenous; 5 mg/kg).
`COC(=O)C(NC(=O)c1cn(CCCCCF)c2ccccc12)C(C)(C)C` (stereo not drawn) has a Cmax of 0.00172 µg/mL (male Sprague-Dawley rat; plasma; subcutaneous; 50 µg/kg).
`O=C(Nc1cccnn1)N1CCN([C@@H]2CCOc3cc(C(F)(F)F)ccc32)CC1` gave a Cmax of 1.52 µM (male Sprague-Dawley rat; plasma; oral; 3 mg/kg).
The Cmax of `CCC[C@@](N)(CO)CCc1ccc(OCCCCCC(C)C)cc1` is reported as 1.03 µM (rat; plasma; oral; 100 mg/kg).
`C#Cc1ccc2c(c1)C(c1ccccn1)=NCc1c(-c3cnco3)ncn1-2` gave a Cmax of 0.395 µM (rat; plasma; oral; 2 mg/kg).
`COc1ncccc1-c1cnn2ccc(N3CCN(C(=O)OC(C)C)CC3)nc12` has a Cmax of 3.1 µM (rat; plasma; oral; 10 mg/kg).
